# Assay results published in ChEMBL document CHEMBL3259670, “Discovery of 1-aryloxyethyl piperazine derivatives as Kv1.5 potassium channel inhibitors (part I)” (Eur J Med Chem, 2014).
# Structures can show the parent of a compound that is named as a salt. The source made the active and inactive calls. No cut-off for these calls is given here.
# Key:
# [1] = target: T1, Potassium voltage-gated channel subfamily A member 5 (Homo sapiens, UniProt P22460); assay: Inhibition of human Kv1.5 channel expressed in HEK293 cells by whole cell patch clamp assay; assay type: cell-based
# Summary of the method: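 Whole-cell patch clamp was done on transfected HEK293 cells, harvested by trypsin and used the same day, with 4–6 MΩ pipettes at 25 °C. IKur was elicited by 500-ms steps to +60 mV from a −80 mV holding potential at 0.1 Hz. Compound was applied at least 5 min after current stabilization. IC50 came from cell-by-cell Hill fits, with at least 3 cells per concentration; mean ± SD.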
# [2] = target: T1, Potassium voltage-gated channel subfamily A member 5; assay: Inhibition of human Kv1.5 channel expressed in HEK293 cells at 11 uM by whole cell patch clamp assay; assay type: cell-based
# [3] = Dissociation constant, pKa of the compound; assay type: physicochemical
# Summary of the method: (§1)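 pKa and log D at pH 7.4 were determined by Avdeef–Bucher potentiometric titration on a Gemini Profiler instrument.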
# MDCK [4] = assay: Efflux ratio of permeability from apical to basolateral over basolateral to apical in MDCK cells; assay type: ADME, cell-based, Canis lupus familiaris; conditions: dog
# Summary of the method: (§2)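 Bidirectional transport (apical→basolateral and basolateral→apical) was measured in parental MDCK cells and in MDR1-MDCK cells, which stably express multidrug resistance gene 1, to assess P-glycoprotein substrate status. Apparent permeability coefficients (Papp) were determined for each direction. Efflux ratios are ratios of the directional Papp values, computed per cell line. Mean ± SD, n = 3.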
# [5] = (§3) Apparent permeability from basolateral to apical side in MDCK cells; assay type: ADME, cell-based, Canis lupus familiaris; conditions: dog; summary of the method: as §2
# MDR1 [6] = assay: (§4) Apparent permeability from basolateral to apical side in MDCK cells expressing MDR1; assay type: ADME, cell-based, Canis lupus familiaris; conditions: dog, MDCK-MDR1; summary of the method: as §2
# MDCK [7] = assay: Efflux ratio of permeability from apical to basolateral over basolateral to apical in MDCK cells expressing MDR1; assay type: ADME, cell-based, Canis lupus familiaris; conditions: dog; summary of the method: as §2
# [8] = (§5) Apparent permeability from apical to basolateral side in MDCK cells; assay type: ADME, cell-based, Canis lupus familiaris; conditions: dog; summary of the method: as §2
# [9] = Partition coefficient, log D of the compound at pH 7.4; assay type: physicochemical; conditions: octanol/water; summary of the method: as §1
# MDR1 [10] = assay: (§6) Apparent permeability from apical to basolateral side in MDCK cells expressing MDR1; assay type: ADME, cell-based, Canis lupus familiaris; conditions: dog, MDCK-MDR1; summary of the method: as §2
# MDCK [11] = assay: as §3; assay type: ADME, cell-based, Canis lupus familiaris; conditions: dog; summary of the method: as §2
# MDCK [12] = assay: as §4; assay type: ADME, cell-based, Canis lupus familiaris; conditions: dog, mdck; summary of the method: as §2
# MDCK [13] = assay: as §5; assay type: ADME, cell-based, Canis lupus familiaris; conditions: dog; summary of the method: as §2
# MDCK [14] = assay: as §6; assay type: ADME, cell-based, Canis lupus familiaris; conditions: dog, mdck; summary of the method: as §2
# [15] = Toxicity in SPF mouse compound administered through iv; assay type: organism-based; conditions: in vivo
# Summary of the method: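 Acute toxicity by tail-vein iv injection in SPF mice: 70 animals in 7 groups, one given distilled water (30 mL/kg) and six given 84.6, 79.8, 75.3, 71, 67 or 63.2 mg/kg. Behaviour, mental state, excrement and death observed continuously over 0-0.5 h, every 0.5 h to 6 h, then daily for 15 days. LD50 derived by the Bliss-Finney method.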
# Rattus norvegicus [16] = assay: Inhibition of Cacl2-Ach-induced atrial fibrillation Sprague-Dawley rat model assessed as reduction in duration of atrial fibrillation at 2.5 mg/kg, ip during day 1 to day 3; assay type: functional, organism-based; set-up: dose 2.5 mg/kg; conditions: Cardiac atrium
# Rattus norvegicus [17] = assay: Inhibition of Cacl2-Ach-induced atrial fibrillation Sprague-Dawley rat model assessed as increase in atrial effective refractory period at 1.25 mg/kg, ip; conditions: Cardiac atrium
# Rattus norvegicus [18] = assay: Inhibition of Cacl2-Ach-induced atrial fibrillation Sprague-Dawley rat model assessed as reduction in duration of atrial fibrillation at 2.5 mg/kg, ip during day 4 to day 7; assay type: functional, organism-based; set-up: dose 2.5 mg/kg; conditions: Cardiac atrium
# Rattus norvegicus [19] = assay: Inhibition of Cacl2-Ach-induced atrial fibrillation Sprague-Dawley rat model assessed as reduction in duration of atrial fibrillation at 1.25 mg/kg, ip during day 1 to day 3; assay type: functional, organism-based; set-up: dose 1.25 mg/kg; conditions: Cardiac atrium
# Rattus norvegicus [20] = assay: Inhibition of Cacl2-Ach-induced atrial fibrillation Sprague-Dawley rat model assessed as reduction in duration of atrial fibrillation at 1.25 mg/kg, ip during day 4 to day 7; assay type: functional, organism-based; set-up: dose 1.25 mg/kg; conditions: Cardiac atrium
# Rattus norvegicus [21] = assay: Inhibition of Cacl2-Ach-induced atrial fibrillation Sprague-Dawley rat model assessed as increase in atrial effective refractory period at 2.5 mg/kg, ip; conditions: Cardiac atrium
# T1 sequence (P22460 whole entry): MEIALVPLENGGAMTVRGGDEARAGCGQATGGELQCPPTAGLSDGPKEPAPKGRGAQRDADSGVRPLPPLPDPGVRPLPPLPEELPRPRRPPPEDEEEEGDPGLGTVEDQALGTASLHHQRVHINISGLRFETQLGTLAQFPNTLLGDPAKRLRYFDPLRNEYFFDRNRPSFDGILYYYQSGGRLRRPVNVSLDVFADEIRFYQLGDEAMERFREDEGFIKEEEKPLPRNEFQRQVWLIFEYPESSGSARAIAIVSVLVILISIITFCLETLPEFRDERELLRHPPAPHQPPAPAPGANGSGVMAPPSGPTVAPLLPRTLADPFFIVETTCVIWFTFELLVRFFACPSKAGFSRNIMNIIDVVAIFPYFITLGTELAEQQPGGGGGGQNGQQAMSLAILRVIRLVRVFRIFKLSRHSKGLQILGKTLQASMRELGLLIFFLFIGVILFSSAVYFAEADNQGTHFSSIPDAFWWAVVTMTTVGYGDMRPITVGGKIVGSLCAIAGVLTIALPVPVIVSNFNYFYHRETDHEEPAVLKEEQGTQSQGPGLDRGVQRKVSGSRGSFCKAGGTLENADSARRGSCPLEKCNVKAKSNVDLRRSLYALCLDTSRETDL
structure (smiles),measurement,setting,value
O=C(CN1CCN(CCOc2ccc(Cl)cc2)CC1)Nc1ccccc1,IC50,[1],4.38 µM
Cc1ccc(NC(=O)CN2CCN(CCOc3ccc(Cl)cc3)CC2)cc1,IC50,[1],5.02 µM
Cc1ccccc1OCCN1CCN(C(=O)c2cccs2)CC1,IC50,[1],13.5 µM
Cc1ccccc1OCCN1CCN(CC(=O)Nc2ccccc2)CC1,IC50,[1],11.8 µM
O=C(c1cccs1)N1CCN(CCOc2ccccc2Cl)CC1,IC50,[1],9.74 µM
Cc1ccc(OCCN2CCN(CC(=O)Nc3nccs3)CC2)cc1C,IC50,[1],50.2 µM
COc1ccc(OCCN2CCN(C(=O)c3cccs3)CC2)cc1,IC50,[1],21.9 µM
CCOC(=O)c1ccc(OCCN2CCN(CC(=O)Nc3nccs3)CC2)cc1,inhibition,[2],32.1%
Cc1ccc(NC(=O)CN2CCN(CCOc3ccccc3)CC2)cc1,IC50,[1],16.1 µM
O=C(c1cccs1)N1CCN(CCOc2ccc(Cl)cc2Cl)CC1,pKa,[3],5.23
same,Ratio,MDCK [4],0.89
same,Papp B→A,[5],19.1 ×10⁻⁶ cm/s
same,Papp B→A,MDR1 [6],31.5 ×10⁻⁶ cm/s
same,Ratio,MDCK [7],1.24
same,Papp A→B,[8],17 ×10⁻⁶ cm/s
same,logD,[9],3.73
same,Papp A→B,MDR1 [10],39.1 ×10⁻⁶ cm/s
same,IC50,[1],1.48 µM
O=C(CN1CCN(CCOc2ccccc2Cl)CC1)Nc1nccs1,IC50,[1],3.39 µM
Cc1ccc(C(=O)N2CCN(CCOc3ccc(Cl)cc3)CC2)cc1,IC50,[1],4.51 µM
COc1ccc(NC(=O)CN2CCN(CCOc3ccccc3)CC2)cc1,IC50,[1],10.1 µM
Cc1ccc(OCCN2CCN(C(=O)c3cccs3)CC2)cc1,pKa,[3],6.4
same,Ratio,MDCK [4],0.64
same,Papp B→A,[5],31.1 ×10⁻⁶ cm/s
same,Papp B→A,MDR1 [6],32.8 ×10⁻⁶ cm/s
same,Ratio,MDCK [7],0.78
same,Papp A→B,[8],20 ×10⁻⁶ cm/s
same,logD,[9],3.24
same,Papp A→B,MDR1 [10],25.6 ×10⁻⁶ cm/s
same,IC50,[1],1.52 µM
O=C(CN1CCN(CCOc2ccccc2)CC1)Nc1ccccc1Cl,IC50,[1],29.4 µM
COc1ccc(NC(=O)CN2CCN(CCOc3ccc(Cl)cc3)CC2)cc1,IC50,[1],2.62 µM
COc1ccc(NC(=O)CN2CCN(CCOc3ccc(C#N)cc3)CC2)cc1,IC50,[1],14.5 µM
Cc1ccc(C(=O)N2CCN(CCOc3ccccc3)CC2)cc1,IC50,[1],7.14 µM
Cc1ccc(OCCN2CCN(CC(=O)Nc3nccs3)CC2)c(C)c1,IC50,[1],17.2 µM
Cc1ccc(OCCN2CCN(CC(=O)Nc3nccs3)CC2)cc1,IC50,[1],8.93 µM
O=C(CN1CCN(CCOc2ccccc2)CC1)Nc1ccccc1,IC50,[1],28.6 µM
Cc1cccc(C)c1OCCN1CCN(CC(=O)Nc2nccs2)CC1,IC50,[1],85.9 µM
O=C(c1cccs1)N1CCN(CCOc2ccc(F)cc2)CC1,IC50,[1],12.7 µM
O=C(CN1CCN(CCOc2ccc3ccccc3c2)CC1)Nc1nccs1,IC50,[1],68 µM
N#Cc1ccc(OCCN2CCN(CC(=O)Nc3nccs3)CC2)cc1,pKa,[3],6.37
same,Ratio,MDCK [4],1.14
same,Papp,MDCK [11],16.7 ×10⁻⁶ cm/s
same,Papp,MDCK [12],19.8 ×10⁻⁶ cm/s
same,Ratio,MDCK [7],1.14
same,Papp,MDCK [13],14.8 ×10⁻⁶ cm/s
same,logD,[9],1.72
same,Papp,MDCK [14],18.9 ×10⁻⁶ cm/s
same,IC50,[1],0.97 µM
O=C(CN1CCN(CCOc2ccc(Cl)cc2)CC1)Nc1nccs1,IC50,[1],5.18 µM
N#Cc1ccc(OCCN2CCN(C(=O)c3cccs3)CC2)cc1,IC50,[1],10.2 µM
COc1ccc(C(=O)N2CCN(CCOc3ccccc3)CC2)cc1,IC50,[1],16.1 µM
O=C(c1cccs1)N1CCN(CCOc2ccc(Cl)cc2)CC1,pKa,[3],6.35
same,Ratio,MDCK [4],0.97
same,LD50,[15],73.7 mg/kg
same,Papp B→A,[5],21.9 ×10⁻⁶ cm/s
same,Papp B→A,MDR1 [6],19.3 ×10⁻⁶ cm/s
same,Ratio,MDCK [7],0.84
same,Papp A→B,[8],21.3 ×10⁻⁶ cm/s
same,Activity,Rattus norvegicus [16],inactive
same,logD,[9],1.94
same,Activity,Rattus norvegicus [17],Active
same,Activity,Rattus norvegicus [18],Active
same,Activity,Rattus norvegicus [19],inactive
same,Papp A→B,MDR1 [10],16.1 ×10⁻⁶ cm/s
same,IC50,[1],0.72 µM
same,Activity,Rattus norvegicus [20],Active
same,Activity,Rattus norvegicus [21],Active
O=C(c1cccs1)N1CCN(CCOc2ccccc2)CC1,IC50,[1],37.5 µM
O=C(CN1CCN(CCOc2ccc(OC(F)(F)F)cc2)CC1)Nc1ccccc1,IC50,[1],7.33 µM
Cc1ccc(OCCN2CCN(C(=O)c3ccccc3)CC2)cc1,IC50,[1],25.3 µM
CC(C)NCC(O)c1ccc(NS(C)(=O)=O)cc1 (stereo unspecified),Activity,Rattus norvegicus [16],inactive
same,Activity,Rattus norvegicus [18],Active
same,Activity,Rattus norvegicus [21],Active
O=C(CN1CCN(CCOc2ccc(OC(F)(F)F)cc2)CC1)Nc1nccs1,pKa,[3],6.74
same,Ratio,MDCK [4],1.5
same,Papp,MDCK [11],16.9 ×10⁻⁶ cm/s
same,Papp,MDCK [12],19.6 ×10⁻⁶ cm/s
same,Ratio,MDCK [7],1.42
same,Papp,MDCK [13],12.2 ×10⁻⁶ cm/s
same,logD,[9],3.94
same,Papp,MDCK [14],16.3 ×10⁻⁶ cm/s
same,IC50,[1],2.29 µM
COc1ccc(C(=O)N2CCN(CCOc3ccc(Cl)cc3)CC2)cc1,IC50,[1],5.5 µM
O=C(CN1CCN(CCOc2ccc(Cl)cc2)CC1)Nc1ccccc1Cl,IC50,[1],3.59 µM
CCCCc1oc2ccc(NS(C)(=O)=O)cc2c1C(=O)c1ccc(OCCCN(CCCC)CCCC)cc1 [DRONEDARONE HYDROCHLORIDE],Activity,Rattus norvegicus [17],Active
same,Activity,Rattus norvegicus [19],inactive
same,IC50,[1],2.37 µM
same,Activity,Rattus norvegicus [20],Active
O=C(c1ccccc1Cl)N1CCN(CCOc2ccccc2)CC1,IC50,[1],56.7 µM
CCOc1ccccc1OCCN1CCN(CC(=O)Nc2nccs2)CC1,inhibition,[2],11.9%
COc1ccc(OCCN2CCN(CC(=O)Nc3nccs3)CC2)cc1,IC50,[1],9.13 µM
O=C(c1cccs1)N1CCN(CCOc2ccc(OC(F)(F)F)cc2)CC1,IC50,[1],6.44 µM
O=C(c1cccs1)N1CCN(c2ccc(OC(F)(F)F)cc2)CC1,IC50,[1],48.4 µM
O=C(c1ccccc1)N1CCN(CCOc2ccc(Cl)cc2)CC1,IC50,[1],3.97 µM
CC(C)(C)c1ccc(OCCN2CCN(CC(=O)Nc3nccs3)CC2)cc1,IC50,[1],63.2 µM
Cc1ccc(NC(=O)CN2CCN(CCOc3ccc(C#N)cc3)CC2)cc1,IC50,[1],4.49 µM
O=C(c1cccs1)N1CCN(CCOc2ccc(Br)cc2)CC1,IC50,[1],12.2 µM
O=C(c1ccccc1)N1CCN(CCOc2ccccc2)CC1,IC50,[1],38.8 µM
O=C(CN1CCN(CCOc2ccccc2)CC1)Nc1nccs1,IC50,[1],29.3 µM
N#Cc1ccc(OCCN2CCN(CC(=O)Nc3ccccc3)CC2)cc1,IC50,[1],9.1 µM
N#Cc1ccc(OCCN2CCN(C(=O)c3ccccc3)CC2)cc1,IC50,[1],4.23 µM
Cc1ccccc1OCCN1CCN(CC(=O)Nc2nccs2)CC1,pKa,[3],7.11
same,Ratio,MDCK [4],1.09
same,Papp,MDCK [11],34.2 ×10⁻⁶ cm/s
same,Papp B→A,MDR1 [6],32.3 ×10⁻⁶ cm/s
same,Ratio,MDCK [7],0.92
same,Papp,MDCK [13],32.2 ×10⁻⁶ cm/s
same,logD,[9],2.45
same,Papp A→B,MDR1 [10],28.9 ×10⁻⁶ cm/s
same,IC50,[1],1.24 µM
